Laboratory results taken from ChEMBL document CHEMBL3352769, “Discovery of glycine sulfonamides as dual inhibitors of sn-1-diacylglycerol lipase α and α/β-hydrolase domain 6” (J Med Chem, 2014).
Blank lines part the entries; values can stand above or below the molecule they belong to. The source made the active and inactive calls. The calls are words filed in the database; no cut-off is given here.

What was measured:
[1] = molecular target: T1, Diacylglycerol lipase-alpha (Homo sapiens, UniProt Q9Y4D2); experiment: Inhibition of human DAGLalpha expressed in HEK293T cell membranes; format: cell-based, HEK-293T
T1 sequence (Q9Y4D2 whole entry): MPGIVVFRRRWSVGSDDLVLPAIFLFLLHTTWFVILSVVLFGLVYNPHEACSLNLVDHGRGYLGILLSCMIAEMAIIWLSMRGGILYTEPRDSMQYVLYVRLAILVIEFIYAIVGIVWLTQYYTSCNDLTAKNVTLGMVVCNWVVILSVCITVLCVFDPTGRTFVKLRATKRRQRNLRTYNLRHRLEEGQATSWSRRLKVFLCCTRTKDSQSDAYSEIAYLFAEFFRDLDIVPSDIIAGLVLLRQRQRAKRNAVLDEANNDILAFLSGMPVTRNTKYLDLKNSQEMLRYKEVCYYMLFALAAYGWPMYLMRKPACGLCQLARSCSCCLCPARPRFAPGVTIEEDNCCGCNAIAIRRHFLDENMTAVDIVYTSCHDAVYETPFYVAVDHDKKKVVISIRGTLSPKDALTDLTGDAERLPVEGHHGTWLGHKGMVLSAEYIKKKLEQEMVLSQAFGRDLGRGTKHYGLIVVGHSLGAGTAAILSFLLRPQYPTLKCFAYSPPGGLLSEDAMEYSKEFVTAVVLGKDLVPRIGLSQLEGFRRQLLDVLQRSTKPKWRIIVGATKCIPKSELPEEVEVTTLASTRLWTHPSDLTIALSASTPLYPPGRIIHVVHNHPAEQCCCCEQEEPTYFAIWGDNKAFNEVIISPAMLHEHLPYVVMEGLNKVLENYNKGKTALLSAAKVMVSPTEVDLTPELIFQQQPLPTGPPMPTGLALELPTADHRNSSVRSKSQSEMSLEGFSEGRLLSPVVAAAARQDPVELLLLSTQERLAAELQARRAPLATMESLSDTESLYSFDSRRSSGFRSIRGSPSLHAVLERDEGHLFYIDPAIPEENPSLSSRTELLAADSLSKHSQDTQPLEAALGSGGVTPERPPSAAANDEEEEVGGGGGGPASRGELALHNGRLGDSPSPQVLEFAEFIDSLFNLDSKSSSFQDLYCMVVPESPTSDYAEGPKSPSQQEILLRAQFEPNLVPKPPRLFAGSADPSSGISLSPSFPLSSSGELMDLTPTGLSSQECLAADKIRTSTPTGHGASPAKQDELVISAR
Procedure, shortened: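 Colorimetric biochemical assay using para-nitrophenylbutyrate as substrate with membranes from HEK293 cells overexpressing human DAGL-α.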

[2] = molecular target: T2, Diacylglycerol lipase-alpha (Mus musculus) (UniProt Q6WQJ1); experiment: Inhibition of MB064 labeling of DAGLalpha in mouse brain homogenates by activity based protein profiling assay
T2 sequence (whole entry): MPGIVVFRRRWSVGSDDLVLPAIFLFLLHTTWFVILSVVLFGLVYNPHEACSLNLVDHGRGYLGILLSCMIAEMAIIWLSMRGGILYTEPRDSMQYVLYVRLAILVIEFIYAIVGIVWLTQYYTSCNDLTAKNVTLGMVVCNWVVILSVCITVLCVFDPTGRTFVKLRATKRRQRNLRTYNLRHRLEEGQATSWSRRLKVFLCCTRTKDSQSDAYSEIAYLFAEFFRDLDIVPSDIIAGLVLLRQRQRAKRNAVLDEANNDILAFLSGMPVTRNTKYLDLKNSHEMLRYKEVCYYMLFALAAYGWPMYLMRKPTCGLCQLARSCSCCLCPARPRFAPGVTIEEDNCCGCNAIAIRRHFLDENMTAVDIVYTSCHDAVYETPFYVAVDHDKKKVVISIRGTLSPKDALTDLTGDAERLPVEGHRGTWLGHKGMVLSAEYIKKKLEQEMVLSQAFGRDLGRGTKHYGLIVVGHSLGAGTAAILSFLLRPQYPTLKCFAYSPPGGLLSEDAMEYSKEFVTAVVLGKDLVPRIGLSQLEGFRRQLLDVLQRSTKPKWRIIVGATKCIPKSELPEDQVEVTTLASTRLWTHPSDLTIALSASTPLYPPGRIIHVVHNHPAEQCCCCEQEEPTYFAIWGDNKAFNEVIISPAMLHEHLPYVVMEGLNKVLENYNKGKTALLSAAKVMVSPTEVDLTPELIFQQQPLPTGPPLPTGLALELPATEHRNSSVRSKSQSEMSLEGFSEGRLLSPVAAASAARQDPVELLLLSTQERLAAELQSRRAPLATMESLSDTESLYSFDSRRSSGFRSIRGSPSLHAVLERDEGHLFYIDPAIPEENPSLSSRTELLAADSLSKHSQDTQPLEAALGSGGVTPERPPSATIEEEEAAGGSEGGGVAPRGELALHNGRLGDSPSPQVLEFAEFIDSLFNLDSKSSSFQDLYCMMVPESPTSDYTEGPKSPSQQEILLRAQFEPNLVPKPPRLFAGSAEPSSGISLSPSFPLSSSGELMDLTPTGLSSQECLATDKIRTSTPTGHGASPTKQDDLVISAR

[3] = molecular target: T3, Monoacylglycerol lipase ABHD6 (Homo sapiens) (UniProt Q9BV23); experiment: (§1) Inhibition of human ABHD6 expressed in HEK293T cell membranes assessed as reduction in glycerol production using 2-arachidonoyl glycerol substrate; format: cell-based; settings: HEK-293T
T3 sequence (whole entry): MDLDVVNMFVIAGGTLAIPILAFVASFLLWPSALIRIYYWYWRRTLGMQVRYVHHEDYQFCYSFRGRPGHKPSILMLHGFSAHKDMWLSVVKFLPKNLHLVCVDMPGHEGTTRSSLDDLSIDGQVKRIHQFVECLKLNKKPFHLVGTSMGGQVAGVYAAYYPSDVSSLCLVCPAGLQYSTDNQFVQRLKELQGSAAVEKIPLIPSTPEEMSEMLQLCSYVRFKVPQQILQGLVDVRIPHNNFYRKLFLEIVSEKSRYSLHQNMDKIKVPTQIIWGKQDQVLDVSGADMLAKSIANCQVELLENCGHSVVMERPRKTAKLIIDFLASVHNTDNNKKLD
Procedure, shortened: (§2)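 Human ABHD6 membranes from transiently transfected HEK293T (0.04 µg/µL final) in HEMNB buffer, pH 7.4, preincubated 30 min with inhibitor. 2-AG (25 µM) added with glycerol kinase/GPO/HRP (0.2 U/mL), 0.125 mM ATP and 10 µM Amplifu Red. Resorufin fluorescence read every 5 min for 75 min at 21°C; slopes over 10–35 min, normalized; N = 2, n = 2.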

[4] = molecular target: T4, Monoacylglycerol lipase ABHD6 (Homo sapiens, UniProt Q9BV23); experiment: as §1; format: cell-based, HEK-293T; procedure, shortened: as §2
T4 sequence (Q9BV23 whole entry): T3 sequence (whole entry)

Mus musculus = species: Mus musculus; experiment: Inhibition of MAGL labeling in mouse brain homogenates at 20 uM by activity based protein profiling assay; format: tissue-based
Procedure, shortened: (§3)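 Mouse brain membrane proteome (2.0 mg/mL) preincubated 30 min at rt with inhibitor or DMSO vehicle, then labeled 15 min at rt with ABP 1 (250 nM final) or TAMRA-FP (500 nM final). Gel-based read-out: lane band intensity corrected for total protein loading by Coomassie stain, vehicle set to 100%.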

[5] = molecular target: T5, Monoacylglycerol lipase ABHD6 (Mus musculus) (UniProt Q8R2Y0); experiment: Inhibition of TAMRA-FP labeling of ABHD6 in mouse brain homogenates at 20 uM by activity based protein profiling assay; format: tissue-based; settings: in the assay text read “MB064” for “TAMRA-FP”; procedure, shortened: as §3
T5 sequence (whole entry): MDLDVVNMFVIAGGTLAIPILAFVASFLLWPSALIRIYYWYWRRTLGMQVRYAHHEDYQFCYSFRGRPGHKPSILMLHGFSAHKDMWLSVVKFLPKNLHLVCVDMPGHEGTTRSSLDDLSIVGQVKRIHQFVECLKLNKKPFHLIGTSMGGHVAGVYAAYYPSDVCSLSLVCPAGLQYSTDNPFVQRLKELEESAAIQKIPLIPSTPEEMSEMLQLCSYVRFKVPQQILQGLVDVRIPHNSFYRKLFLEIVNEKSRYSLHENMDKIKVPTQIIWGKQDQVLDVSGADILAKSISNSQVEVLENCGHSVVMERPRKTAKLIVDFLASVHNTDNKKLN

[6] = molecular target: T2, Diacylglycerol lipase-alpha (Mus musculus); experiment: (§4) Inhibition of MB064 labeling of DAGLalpha in mouse brain homogenates by activity based protein profiling assay; format: tissue-based
Procedure, shortened: (§5)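 Endogenous DAGL-α in mouse brain membrane proteome: inhibitors at a range of concentrations, 30 min at rt, then probe 1 for 10 min at rt. Quenched in SDS sample buffer, resolved on 10% SDS-PAGE, fluorescence scanned. Remaining activity taken from integrated band intensity; IC50 from dose-response curve (SEM, n = 3).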

[7] = molecular target: T6, Diacylglycerol lipase-alpha (Mus musculus, UniProt Q6WQJ1); experiment: as §4; format: tissue-based; procedure, shortened: as §5
T6 sequence (Q6WQJ1 whole entry): T2 sequence (whole entry)

[8] = molecular target: T1, Diacylglycerol lipase-alpha; experiment: Inhibition of human DAGLalpha expressed in HEK293T cell membranes assessed as reduction in hydrolysis of inhibition of [14C]-sn-1-oleoyl-2-arachidonoyl-glycerol; format: cell-based, HEK-293T

IC50 [1]: > 10000 nM
Compound: CC1(C)CCc2cc(S(=O)(=O)N(Cc3cccc(Oc4ccccc4)c3)Cc3nnn[nH]3)ccc2O1

IC50 [1]: > 10000 nM
Compound: COC(=O)CN(Cc1ccc(Oc2ccccc2)cc1)S(=O)(=O)c1ccc2c(c1)CCC(C)(C)O2

IC50 [1]: 66 nM
Compound: O=C(O)CN(Cc1ccc(Oc2ccccc2)cc1)S(=O)(=O)c1ccc(Cl)cc1

IC50 [1]: > 10000 nM
Compound: CC1(C)CCc2cc(S(=O)(=O)N(CC(=O)NCCOCCN)Cc3ccc(Oc4ccccc4)cc3)ccc2O1

IC50 [1]: 512 nM
Compound: CC1(C)CCc2cc(S(=O)(=O)N(CCN)Cc3ccc(Oc4ccccc4)cc3)ccc2O1

IC50 [1]: > 10000 nM
Compound: O=C(O)CN(Cc1ccc(Oc2ccccc2)cc1)C(=O)c1c(Cl)cccc1Cl

Continued, molecule first:

Compound: CC1(C)CCc2cc(S(=O)(=O)N(CC#N)Cc3cccc(Oc4ccccc4)c3)ccc2O1
IC50 [1]: > 10000 nM

Compound: CC1(C)CCc2cc(S(=O)(=O)N(CCOC(=O)N3CCCCC3)Cc3cccc(Oc4ccccc4)c3)ccc2O1
IC50 [1]: > 10000 nM

Compound: CC1(C)CCc2cc(S(=O)(=O)N(CC(N)=O)Cc3cccc(Oc4ccccc4)c3)ccc2O1
IC50 [1]: > 10000 nM

Compound: CC1(C)CCc2cc(S(=O)(=O)N(CC(=O)O)Cc3cccc(Oc4ccc(C(F)(F)F)cn4)c3)ccc2O1
IC50 [1]: 143 nM

Compound: O=C(O)CN(Cc1ccc(Oc2ccc(C(F)(F)F)cn2)cc1)S(=O)(=O)c1ccc(Cl)cc1
IC50 [1]: 302 nM

Compound: CC1(C)CCc2cc(S(=O)(=O)N(CC(=O)O)Cc3ccc(Oc4ccc(C(F)(F)F)cn4)cc3)ccc2O1
inhibition [2]: Dose-dependent effect
inhibition [3]: Dose-dependent effect
Ki [4]: 2700 nM
inhibition (Mus musculus): inactive
IC50 [1]: 65 nM
inhibition [5]: Active
inhibition [6]: Dose-dependent effect
IC50 [7]: 743 nM

Compound: CC1(C)CCc2cc(S(=O)(=O)N(CC(=O)O)Cc3ccccc3Oc3ccccc3)ccc2O1
IC50 [1]: 185 nM

Compound: CC1(C)CCc2cc(S(=O)(=O)N(CCO)Cc3cccc(Oc4ccccc4)c3)ccc2O1
IC50 [1]: > 10000 nM

Compound: CC1(C)CCc2cc(S(=O)(=O)N(CC(=O)O)Cc3ccc(Oc4ccccc4)cc3)ccc2O1
Ki [8]: 700 nM
inhibition [2]: Dose-dependent effect
inhibition [3]: Dose-dependent effect
Ki [4]: 800 nM
inhibition (Mus musculus): inactive
IC50 [1]: 18 nM
inhibition [5]: Active
inhibition [6]: Dose-dependent effect
IC50 [7]: 124 nM

Compound: O=C(O)CN(Cc1cccc(Oc2ccccc2)c1)S(=O)(=O)c1c(Cl)cccc1Cl
IC50 [1]: 1600 nM

Compound: O=C(O)CN(Cc1cccc(Oc2ccccc2)c1)S(=O)(=O)c1ccc(Cl)cc1
IC50 [1]: 91 nM

Compound: O=C(O)CN(Cc1ccc(Oc2ccc(C(F)(F)F)cn2)cc1)C(=O)c1ccc(Cl)cc1
IC50 [1]: > 10000 nM

Compound: O=C(O)CN(Cc1ccc(Oc2ccccc2)cc1)C(=O)c1ccc(Cl)cc1
IC50 [1]: > 10000 nM

Compound: CC1(C)CCc2cc(S(=O)(=O)N(CC(=O)O)Cc3cccc(Oc4ccccc4)c3)ccc2O1
inhibition [2]: Dose-dependent effect
inhibition [3]: Dose-dependent effect
Ki [4]: 18300 nM
inhibition (Mus musculus): inactive
IC50 [1]: 56 nM
inhibition [5]: Active
inhibition [6]: Dose-dependent effect
IC50 [7]: 355 nM

Compound: O=C(O)CN(Cc1ccc(Oc2ccccc2)cc1)S(=O)(=O)c1c(Cl)cccc1Cl
IC50 [1]: 695 nM
